Source: PubChem (The Scripps Research Institute Molecular Screening Center)
Most compounds without a hit are left out; they make up all but 1.2% or so of the library.
proCasp7 act: procaspase-7 activators, primary screen, counter-screen for procaspase-3 activator project, biochemical, absorbance, HTS, human | recombinant procaspase-7, Ac-DEVD-pNA absorbance 405 nm; D23A/D198A/D206A triple mutant, cannot self-cleave; scale: DMSO 0, 5 µM enzyme 100 | activation, % at 8.5 µM | 330,000 compounds, 0.093% hits;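 active = percent activation above the screen-wide mean plus 3 SD, cut at about 25% in these data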
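System: Uncleavable procaspase-7 mutant enzyme; Amount: 2 µM procaspase-7 mutant as dispensed; Schedule: 1 h compound preincubation, 2 h substrate cleavage, 25 °C; Measured by: 405 nm absorbance of p-nitroaniline; Evaluation: percent activation from buffer-corrected 0–120 min absorbance change; Control set: low DMSO alone, high DMSO plus 5 µM PC-7.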
PP5 inh: PP5 phosphatase inhibitors, primary screen, biochemical, fluorescence; Serine/threonine-protein phosphatase 5 (Homo sapiens), P53041; purified PP5c, OMFP substrate fluorescence; inhibition, % at 6.7 µM; 320,000 compounds, 0.18% hits; AID 1987, 2009;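 active = inhibition above the campaign's mean inhibition across all tested compounds plus 3 SD, cut at about 9.5% in these data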;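 also: 0% = DMSO only and 100% = 100 µM cantharidin control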
PP1 inh: PP1-alpha phosphatase inhibitors, primary screen, counter-screen for PP5 inhibitor project, biochemical, fluorescence, OMFP substrate, single point; inhibition, % at 6.7 µM; AID 2235, 2010; 320,000 compounds, 0.9% hits; purified PP1alpha;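 active = inhibition above the mean inhibition of all tested compounds plus 3 SD, computed separately for each screening campaign, cut at about 15% in these data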
Target sequence (P62136 whole entry, looked up): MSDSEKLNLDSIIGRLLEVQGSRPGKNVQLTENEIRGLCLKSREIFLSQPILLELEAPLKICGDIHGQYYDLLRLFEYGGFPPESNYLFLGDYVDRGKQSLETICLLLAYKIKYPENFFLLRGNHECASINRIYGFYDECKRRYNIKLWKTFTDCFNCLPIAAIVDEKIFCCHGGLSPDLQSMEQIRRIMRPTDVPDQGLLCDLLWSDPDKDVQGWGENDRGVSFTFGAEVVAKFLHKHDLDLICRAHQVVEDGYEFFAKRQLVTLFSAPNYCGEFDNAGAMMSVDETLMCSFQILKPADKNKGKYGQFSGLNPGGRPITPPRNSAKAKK
proCasp3 act: activators of human procaspase-3 D3A mutant, primary screen, biochemical, absorbance, PC-3 D3A mutant, single concentration | Caspase-3 (Homo sapiens), P42574 | recombinant procaspase-3 D3A, Ac-DEVD-pNA absorbance 405 nm | 330,000 compounds, 0.11% hits | activation, % at 8.5 µM;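 active = activation above the mean of all tested compounds plus 3 SD, cut at about 21% in these data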;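 also: 0% = DMSO alone and 100% = DMSO wells spiked with extra 5 µM PC-3 D3A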
Target sequence (P42574 whole entry D9A/D28A/D175A): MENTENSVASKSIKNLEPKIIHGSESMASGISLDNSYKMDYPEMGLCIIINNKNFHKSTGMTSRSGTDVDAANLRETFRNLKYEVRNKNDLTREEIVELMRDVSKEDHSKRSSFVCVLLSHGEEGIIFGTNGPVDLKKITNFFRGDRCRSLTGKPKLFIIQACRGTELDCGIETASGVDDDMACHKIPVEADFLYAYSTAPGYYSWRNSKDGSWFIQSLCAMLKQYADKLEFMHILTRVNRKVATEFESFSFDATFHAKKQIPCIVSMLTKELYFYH
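System: Procaspase-3 D3A mutant. Medium: Zinc-free 300 mM NaCl, 50 mM HEPES, 0.01% Triton X-100. Schedule: 1 h preincubation plus 2 h reaction at 25 °C. Measured by: 405 nm absorbance of p-nitroaniline, reads at 0 and 120 min. Read-out: percent activation relative to control range.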
PP5 conf: PP5 phosphatase inhibitors, confirmation, biochemical, fluorescence, human. shares compounds with PP5 inh. inhibition, % at 6.7 µM. 460 compounds, 22% hits. Purified PP5, fluorogenic phosphatase substrate; in the data active = inhibition above about 9.5%
PP1 inh counter: PP1 phosphatase inhibitors, counter-screen for PP5 inhibitor project, biochemical, fluorescence, triplicate; PP1 enzyme, fluorescent phosphatase substrate; 460 compounds, 4% hits; shares compounds with PP5 inh; inhibition, % at 6.7 µM; in the data active = inhibition above about 16%
The depositor's hits bear a star; . = no result shown; ! = repeats disagree.

SMILES	proCasp7 act	PP5 inh	PP1 inh	proCasp3 act	PP5 conf	PP1 inh counter
Cc1noc(C)c1S(=O)(=O)N(C)C[C@H]1Oc2c(NC(=O)C3CCCCC3)cccc2C(=O)N([C@H](C)CO)C[C@@H]1C	0	.	.	2	.	.
O=C(COC(=O)C1CC(=O)N(CCc2ccccc2)C1)c1ccc[nH]1 (stereo unspecified)	7	0	-2	2	.	.
Clc1ccc(OCCn2ccnc2)cc1Cl	8	10*	2	-10	-2	-3
O=C(N/N=C\c1c(O)ccc2ccccc12)c1ccc(Cn2cccn2)o1	1	19*	5	-27	-4	15
CC(C)C[C@H](NC(=O)c1nc[nH]c1C(=O)N[C@@H](CCCCNC(=O)OC(C)(C)C)C(=O)OC(C)(C)C)C(=O)OC(C)(C)C	-1	14*	11	4	9	11
Cc1cc(C(=O)N2CCc3ccccc32)c2ccccc2n1	-7	9.8*	0	-6	-4	-2
CCOC(=O)N1CCC2(CC1)NCCc1c2[nH]c2ccccc12	10	12*	-1	3	-9	-6
O=C(NC1CCCCC1)N1CCC(n2c(=O)[nH]c3ccccc32)CC1	4	19*	11	0	-2	-1
COC(=O)c1ccc([C@H](NC(=O)c2ccco2)[C@]2(C)C[C@H]2C2CCCCC2)cc1	0	7	3	-1	.	.
CCOc1ccc(NC(=O)c2ccccc2OCC(=O)c2ccc(C)cc2)cc1	12	9.8*	5	3	2	-2
CCn1nc(C(=O)N2CCN(Cc3nc4ccccc4s3)CC2)c2ccccc2c1=O	6	4	1	12	.	.
COc1cc(C(NC(C)=O)NC(C)=O)ccc1OCc1ccccc1	10	-1	-4	5	.	.
O=C(CCN1CCN(CCO)CC1)Nc1ccc(OCc2ccccc2)cc1	8	10*	-5	5	-2	-3
COC(=O)c1sc2cc(C(F)(F)F)cnc2c1-c1cccnc1	-5	12*	-2	1	-5	-3
CCc1nnc(NC(=O)c2c(-c3ccccc3)noc2C)s1	-11	-5	0	2	.	.
COc1ccc(OC)c2sc(N3CCc4ccccc4C3)nc12	3	3	4	-2	.	.
CC(=O)NC(c1ccc(C(C)C)cc1)c1ccc2cccnc2c1O (stereo unspecified)	-1	6	13	1	.	.
Cc1ccc(N2CC(C(=O)OCc3nnc(-c4ccccc4)o3)CC2=O)cc1 (stereo unspecified)	-2	1	5	-1	.	.
Cc1cc(C)cc(OCC(=O)N(C)CC(=O)Nc2ccc(Cl)c(C(F)(F)F)c2)c1	8	10*	4	7	5	7
CCNC(=O)CSc1nc2ccccc2c(=O)n1-c1cccc(OC)c1	5	-1	-4	7	.	.
CCOc1ccc(NC(=O)N2CCC(C(N)=O)(N3CCCCC3)CC2)cc1	12	11*	-8	9	-2	-1
O=C(CCl)N1CCCC1c1ccc2c(c1)OCCO2 (stereo unspecified)	1	-1	-4	3	.	.
Cc1cc(-c2n[nH]c(=S)n2/N=C/c2ccc(Br)s2)n[nH]1	-11	-1	3	-3	.	.
COCCOC(=O)c1c(C)oc2ccc(OC(=O)c3cccs3)cc12	-21	10*	-1	11	-3	-3
O=C(Nc1ccc(C2CCCCC2)cc1)C1CCN(c2ncccn2)CC1	-13	10*	-3	4	-4	-3
SMILES	proCasp7 act	PP5 inh	PP1 inh	proCasp3 act	PP5 conf	PP1 inh counter
O=C(Nc1ccc(OC(F)(F)F)cc1)C1CCCN(C(=O)c2ccc(Cl)cc2)C1 (stereo unspecified)	-16	14*	0	-1	4	3
O=C(c1ccccc1)N1CCc2ccccc21	-1	1	-5	-5	.	.
Cc1ccc(NC(=S)Nc2nc(CC(=O)Nc3ccccc3)cs2)cc1	-15	10*	10	-2	-6	2
COc1ccc(C2N(S(=O)(=O)c3ccccc3)CCN2S(=O)(=O)c2ccc(C)cc2)cc1 (stereo unspecified)	-2	10*	1	2	1	2
Cc1ccc2c(c1)N(CCC(=O)NCc1cccs1)C(=O)C(C)O2 (stereo unspecified)	14	1	-2	11	.	.
Cc1ccc(NC(=O)OCc2cccs2)cc1	16	0	-1	1	.	.
Cn1ncc(Cl)c1C(=O)Nc1ccc2c(c1)OCO2	-4	-1	0	-2	.	.
O=C1[C@@H](Oc2ccccc2)[C@@H](c2ccncc2)N1c1ccncc1	12	.	.	-8	.	.
CC(C)NC(=O)c1ccccc1NC(=O)CCc1ccccc1	5	10*	4	-6	-2	-3
COC(=O)C1=C(C)NC(C)=C(C(=O)OC)C1c1cn(-c2ccccc2)nc1-c1ccco1	-6	14*	6	5	2	3
CCC(C)NS(=O)(=O)c1ccc(OCC(=O)Nc2ccc(F)cc2F)cc1 (stereo unspecified)	7	1	3	-4	.	.
O=C1c2ccccc2C(=O)C1(O)O	-6	16*	5	-3	5	14
O=C(OC1CCOC1=O)c1ccc(Cl)c(S(=O)(=O)N2CCOCC2)c1 (stereo unspecified)	0	0	0	6	.	.
O=C(CSc1nnc(NC(=O)c2c(F)cccc2F)s1)NCc1ccc(F)cc1	1	3	-3	2	.	.
Cc1ccc(-c2c(C)sc(NC(=O)C3C4CCC(O4)C3C(=O)O)c2C(=O)OC(C)C)cc1 (stereo unspecified)	2	13*	9	0	-3	3
CC(=O)Nc1ccc(NC(=O)CSc2n[nH]c(-c3cccs3)n2)cc1	2	0	-3	-5	.	.
COc1ccc(/C=C/C(=O)NNC(=O)C(C)Oc2ccccc2F)cc1OC (stereo unspecified)	17	.	.	3	.	.
COc1ccc(C2CC(c3ccccc3)=NN2C(=O)CCCC(=O)O)cc1 (stereo unspecified)	-12	1	-5	13	.	.
COc1ccc2c(c1)c(=O)oc1cc(OCC(=O)N3CCC(C)CC3)ccc12	5	1	-3	4	.	.
